PvdQ acylase: blocks Pseudomonas aeruginosa PvdQ acylase activity; AID 488965; 340,000 tested, 0.063% active; inhibition, % at 10 µM; purified PvdQ acylase, fluorescence plate reader; in the data active = inhibition above about 30%, passing the limit was not always enough;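 note: 0% = vehicle neutral wells and 100% = reference inhibitor wells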
ERp5 block: ERp5 (human) disulfide isomerase inhibition; Q15084; ERp5 insulin aggregation, absorbance 650 nm, 90 min; inhibition, % at 9.99 µM; 350,000 tested, 0.05% active;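 active = mean replicate inhibition above about 25%, with every replicate also reaching it, limit read from the data, passing the limit was not always enough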
Target sequence (Q15084 whole entry, looked up): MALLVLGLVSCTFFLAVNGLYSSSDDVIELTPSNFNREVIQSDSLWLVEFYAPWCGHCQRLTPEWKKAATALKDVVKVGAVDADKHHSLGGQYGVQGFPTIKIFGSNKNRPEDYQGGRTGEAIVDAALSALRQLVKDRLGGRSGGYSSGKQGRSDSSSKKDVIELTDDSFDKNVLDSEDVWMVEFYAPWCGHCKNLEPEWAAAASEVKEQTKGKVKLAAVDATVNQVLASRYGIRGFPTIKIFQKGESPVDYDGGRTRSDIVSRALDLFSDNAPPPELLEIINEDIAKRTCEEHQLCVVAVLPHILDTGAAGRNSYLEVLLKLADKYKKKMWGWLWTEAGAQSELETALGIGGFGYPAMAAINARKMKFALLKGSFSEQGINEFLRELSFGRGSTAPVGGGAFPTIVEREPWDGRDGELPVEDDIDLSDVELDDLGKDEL
PDI turbidity: inhibitors of human protein disulfide isomerase; P07237; PDI insulin aggregation turbidity, A650, 90 min; AID 588391; 350,000 tested, 0.052% active; inhibition, % at 10 µM;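 active = mean inhibition across replicates of 30% or more, whatever share of single replicates reach that level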
IMP-1 inhibitor: inhibitors of Pseudomonas aeruginosa IMP-1 metallo-beta-lactamase. purified IMP-1, nitrocefin hydrolysis, epi-absorbance fluorescence. inhibition, % at 5.6 µM. 290,000 tested, 0.45% active. AID 1556;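 active = inhibition above the mean plus 3 SD of all compounds in the same screening run, cut at about 4.5% in these data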;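 note: 0% = IMP-1 with DMSO and 100% = DMSO wells lacking enzyme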
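System: Purified IMP-1 | Read-out basis: Percent enzyme inhibition | Controls: IMP-1 with DMSO as 0%, enzyme-free DMSO as 100% | Replicates: One well per compound | Doses: 5.6 µM nominal single concentration | Detection: Epi-absorbance fluorescence, 480 nm excitation, 530 nm emission | Incubation: 25 °C, 15 min preincubation, 25 min reaction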
PglD inh: PglD (C. jejuni) enzyme inhibition. inhibition, % at 12.5 µM. 360,000 tested, 0.098% active. AID 602405. purified PglD enzyme, DTNB colorimetric CoA detection; in the data active = inhibition above about 16%, passing the limit was not always enough
VIM-2 inh: blocks Pseudomonas aeruginosa VIM-2 metallo-beta-lactamase; purified VIM-2, nitrocefin hydrolysis, epi-absorbance fluorescence; inhibition, % at 5.6 µM; 290,000 tested, 0.89% active;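 active = inhibition above the mean of all tested compounds plus 3 SD, cutoff set per screening run, cut at about 7.5% in these data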;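 note: red hydrolysis product quenches plate fluorescence so inhibitors raise well fluorescence; 0% = enzyme with DMSO and 100% = DMSO without enzyme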
* marks the source's active call; other numbers are inactive results; nt = no result given. A selection: hits, their analogues and other compounds. The true share with any hit is near 1%.

SMILES	PvdQ acylase	ERp5 block	PDI turbidity	IMP-1 inhibitor	PglD inh	VIM-2 inh
CC(C)C#Cc1cnc2c(c1)C(=O)N([C@H](C)CO)C[C@@H](C)[C@H](CN(C)Cc1ccccn1)O2	nt	nt	nt	nt	2	nt
Cc1noc(C)c1NC(=O)Nc1ccc2c(c1)CC(=O)N([C@H](C)CO)C[C@H](C)[C@@H](CN(C)CC1CC1)O2	nt	-1	nt	nt	4	nt
C[C@@H]1O[C@@H](OC[C@@H]2O[C@H](Oc3c(-c4ccc(O)cc4)oc4cc(O)cc(O)c4c3=O)[C@@H](O)[C@H](O)[C@H]2O)[C@H](O)[C@H](O)[C@H]1O	-1	3	65*	nt	-1	nt
CC[C@]12c3[nH]c4cc(-c5ccco5)ccc4c3CCN1C(=O)[C@@H](CC(=O)NCc1ccc(OC)c(OC)c1)C[C@@H]2C(=O)N1CCN(C(=O)C2CC2)CC1	-18	1	37*	nt	-2	nt
CCOC(=O)c1cnc(-c2ccccc2)nc1N(C)C	6	1	6	-6	5	2
C[C@@H]1CN([C@H](C)CO)C(=O)c2cc(NC(=O)Nc3ccccc3)ccc2O[C@H]1CN(C)Cc1ccc(-c2ccccc2)cc1	nt	-2	nt	nt	3	nt
CC(C)NC(=O)Nc1cccc2c1O[C@@H](CN(C)S(C)(=O)=O)[C@H](C)CN([C@H](C)CO)C2=O	nt	-3	nt	nt	-2	nt
CN(C)[C@@H]1C(=O)C(C(=O)NCN2CCCC2)=C(O)[C@@]2(O)C(=O)C3=C(O)c4c(O)cccc4[C@@](C)(O)C3CC12 (stereo partly specified)	nt	nt	nt	5.7*	nt	4
CCC(=O)N1CCCCN2[C@@H](CO)[C@@H](c3ccc(C#Cc4cccnc4)cc3)[C@@H]2C1	nt	7	nt	nt	0	nt
C[C@H]1CN([C@@H](C)CO)C(=O)Cc2cc(NC(=O)Cn3cnnn3)ccc2O[C@@H]1CN(C)Cc1ccc(C(=O)Nc2ccccc2N)cc1	nt	3	nt	nt	nt	nt
CCCN(CCC)CCCNC(=O)c1cc2c(=O)[nH]c3ccccc3c2s1	-16	-1	6	-5	2	9.7*
O=C(C1CCC1)N1CC(=O)N2[C@@H](CO)[C@@H](c3ccc(-c4ccccc4F)cc3)[C@@H]2C1	nt	2	nt	nt	nt	nt
CCC(NC(=O)COc1cc2c(c3oc(=O)c(C)c(C)c13)CCC(C)(C)O2)C(=O)O (stereo unspecified)	-2	0	1	-3	1	11*
O=C(C[C@H]1C=C[C@H](NC(=O)Nc2ccc3c(c2)OCO3)[C@@H](CO)O1)NCc1ccc(F)cc1	nt	1	nt	nt	1	nt
NC(CSS(=O)(=O)O)=NCCC12CC3CC(CC(O)(C3)C1)C2	-35	0	10	5.4*	nt	0
CCOC(=O)c1cnc2c(cnn2C)c1NCCCN(C)C	5	nt	-1	-2	2	8.4*
O=C(COc1ccc2c3c(c(=O)oc2c1)CCC3)N1CCN(c2ccccc2)CC1	-10	nt	-4	-3	3	11*
CCCNC(=O)C[C@H]1CC[C@@H]2[C@H](COc3ccc(NC(=O)c4ccccc4)cc3C(=O)N2C)O1	nt	-2	nt	nt	-1	nt
CCc1cc(=O)oc2c(C)c(OCC(=O)NCCCN3CCCC3=O)ccc12	13	3	-3	-2	1	5
Cc1nc2ccccc2c2c1C(=O)N(Cc1cccnc1)C2=O	-6	nt	7	-3	-103	11*
Cc1cc(C)cc(C(=O)Oc2coc(CSc3nnc(NC(=O)C4CC4)s3)cc2=O)c1	-12	nt	4	-3	nt	-7
c1ccc(COc2cccc(CNCc3ccccn3)c2)cc1	-10	-1	0	-4	nt	8.2*
CN1C(=O)c2cc(NC(=O)C3CCCC3)ccc2OC[C@@H]2O[C@@H](CC(=O)NCC3CC3)CC[C@@H]21	nt	-1	nt	nt	2	nt
O=C1c2cccc3c(N4CCCCC4)ccc(c23)C(=O)N1c1ccc(Cl)cn1	nt	nt	nt	1	nt	2
CNC(=O)c1cn(-c2ccccc2)c(=O)c2ccccc12	-2	nt	1	6.1*	-3	-2
SMILES	PvdQ acylase	ERp5 block	PDI turbidity	IMP-1 inhibitor	PglD inh	VIM-2 inh
COc1cccc(S(=O)(=O)Nc2ccc3c(c2)C(=O)N(C)C[C@@H](OC)[C@H](C)CN(C(=O)Cc2cccnc2)[C@@H](C)CO3)c1	nt	0	nt	nt	1	nt
COc1ccccc1C#Cc1ccc2c(=O)c3ccccc3n(C)c2c1	-2	-1	4	6.8*	2	0
O=C(Nc1cc([N+](=O)[O-])ccc1O)c1cccc(C(=O)Nc2cc([N+](=O)[O-])ccc2O)c1	-7	0	6	26*	-5	-1
C[C@@H]1CN([C@@H](C)CO)C(=O)Cc2cc(NS(=O)(=O)c3ccc(Cl)cc3)ccc2O[C@@H]1CN(C)C(=O)Nc1cccc2ccccc12	nt	5	nt	nt	0	nt
CCN1CCCC1CNC(=O)c1ccc2c(c1)NC(=O)/C(=C\c1ccccc1Cl)S2 (stereo unspecified)	nt	-2	-1	nt	2	nt
CCn1c(=O)c2cc(C(=O)NCCOC)sc2c2ccccc21	-7	3	2	-5	6	8.3*
